In ChEMBL document CHEMBL4020832, “Development of (6 R)-2-Nitro-6-[4-(trifluoromethoxy)phenoxy]-6,7-dihydro-5 H-imidazo[2,1- b][1,3]oxazine (DNDI-8219): A New Lead for Visceral Leishmaniasis” (J Med Chem, 2018):

Assays:
Liver [1] = assay: Metabolic stability in CD-1 mouse liver microsomes assessed as parent compound remaining at 0.5 uM after 0.5 hr; format: ADME, microsome
[2] = Metabolic stability in hamster liver microsomes assessed as parent compound remaining at 0.5 uM after 0.5 hr; format: ADME, microsome; details: read-out: Stability
Liver [3] = assay: Metabolic stability in human liver microsomes assessed as parent compound remaining at 0.5 uM after 0.5 hr; format: ADME, microsome
Liver [4] = assay: Metabolic stability in CD-1 mouse liver microsomes assessed as parent compound remaining at 1 uM after 1 hr; format: ADME, microsome
Liver [5] = assay: Metabolic stability in human liver microsomes assessed as parent compound remaining at 1 uM after 1 hr; format: ADME, microsome
[6] = Metabolic stability in hamster liver microsomes assessed as parent compound remaining at 1 uM after 1 hr; format: ADME, microsome; details: read-out: Stability
[7] = Initial concentration in Swiss albino mouse at 1 mg/kg, iv by LC-MS/MS analysis; format: ADME, organism-based; details: in vivo
Summary of the method: (§1)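 Male Swiss albino mice given 1 mg/kg iv in 20% NMP/40% PEG-400 in 100 mM citrate buffer pH 3. Plasma sampled at 0.083, 0.25, 0.5, 1, 2, 4, 6, 8, 10, 24 and 48 h. Levels measured by LC–MS/MS; noncompartmental PK parameters.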

Mus musculus [8] = assay: Oral bioavailability in Swiss albino mouse at 25 mg/kg by LC-MS/MS analysis; format: ADME, organism-based; details: in vivo
Summary of the method: (§2)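 Male Swiss albino mice dosed orally at 25 mg/kg as a suspension in 0.5% CMC/0.08% Tween 80 in water. Plasma sampled 0.25–48 h, analysed by LC–MS/MS. F from dose-normalized AUClast against a 1 mg/kg iv dose.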

[9] = Tmax in Swiss albino mouse at 25 mg/kg, po by LC-MS/MS analysis; format: ADME, organism-based; details: in vivo; summary of the method: as §2
[10] = Clearance in Swiss albino mouse at 1 mg/kg, iv by LC-MS/MS analysis; format: ADME, organism-based; details: in vivo
[11] = Half life in Swiss albino mouse at 1 mg/kg, iv by LC-MS/MS analysis; format: ADME, organism-based; details: Swiss albino, in vivo
[12] = Volume of distribution at steady state in Swiss albino mouse at 1 mg/kg, iv by LC-MS/MS analysis; format: ADME, organism-based; details: in vivo, read-out: Vdss; summary of the method: as §1
[13] = Cmax in Swiss albino mouse at 25 mg/kg, po by LC-MS/MS analysis; format: ADME, organism-based; parameters: dose 25 mg/kg, route oral; details: in vivo
[14] = Cmax in golden Syrian hamster at 40 mg/kg, po by LC-MS/MS analysis; format: ADME, organism-based, Mesocricetus auratus; parameters: dose 40 mg/kg, route oral; details: in vivo
Summary of the method: (§3)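 Fasted female golden Syrian hamsters. IV dose was 2 mg/kg as a solution in 20% NMP and 40% PEG-400 in citrate buffer (pH 3). Oral dosing at 40–50 mg/kg used PEG-400 as vehicle. Plasma was quantified by LC–MS/MS. AUClast was taken to the last time point (24 or 48 h).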

[15] = AUClast in golden Syrian hamster at 40 mg/kg, po after 24 to 48 hrs by LC-MS/MS analysis; format: ADME, organism-based, Mesocricetus auratus; details: in vivo; summary of the method: as §3
Mus musculus [16] = assay: Tmax in Swiss albino mouse at 40 mg/kg, po by LC-MS/MS analysis; format: ADME, organism-based; details: in vivo
[17] = Initial concentration in golden Syrian hamster at 2 mg/kg, iv by LC-MS/MS analysis; format: ADME, organism-based, Mesocricetus auratus; details: in vivo
Summary of the method: (§4)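 Fasted female golden Syrian hamsters given 2 mg/kg iv as a solution in 20% NMP and 40% PEG-400 in citrate buffer pH 3. Plasma concentrations determined by LC–MS/MS to derive PK parameters.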

Syrian golden hamster = assay: Oral bioavailability in golden Syrian hamster at 40 mg/kg by LC-MS/MS analysis; format: ADME, organism-based, Mesocricetus auratus; details: in vivo
[18] = Half life in golden Syrian hamster at 40 mg/kg, po by LC-MS/MS analysis; format: ADME, organism-based, Mesocricetus auratus; details: in vivo
[19] = Volume of distribution at steady state in golden Syrian hamster at 2 mg/kg, iv by LC-MS/MS analysis; format: ADME, organism-based, Mesocricetus auratus; details: in vivo, read-out: Vdss; summary of the method: as §4
[20] = Half life in Swiss albino mouse at 40 mg/kg, po by LC-MS/MS analysis; format: ADME, organism-based; details: in vivo
[21] = Clearance in golden Syrian hamster at 2 mg/kg, iv by LC-MS/MS analysis; format: ADME, organism-based, Mesocricetus auratus; details: in vivo
[22] = AUClast in golden Syrian hamster at 2 mg/kg, iv after 24 to 48 hrs by LC-MS/MS analysis; format: ADME, organism-based, Mesocricetus auratus; details: in vivo; summary of the method: as §3
Mus musculus [23] = assay: AUClast in Swiss albino mouse at 40 mg/kg, po after 24 to 48 hrs by LC-MS/MS analysis; format: ADME, organism-based; details: in vivo
[24] = Half life in golden Syrian hamster at 2 mg/kg, iv by LC-MS/MS analysis; format: ADME, organism-based, Mesocricetus auratus; details: in vivo; summary of the method: as §3
Mus musculus [25] = assay: Cmax in Swiss albino mouse at 40 mg/kg, po by LC-MS/MS analysis; format: ADME, organism-based; parameters: dose 40 mg/kg, route oral; details: in vivo
[26] = Tmax in golden Syrian hamster at 40 mg/kg, po by LC-MS/MS analysis; format: ADME, organism-based, Mesocricetus auratus; details: in vivo

Row | Stability (Liver [1]) | remaining at 0.5 h, 0.5 µM [2] | Stability (Liver [3]) | Stability (Liver [4]) | Stability (Liver [5]) | remaining at 1 h, 1 µM [6] | Structure (SMILES) | also measured
1 | 43% | 64% | 74% | – | – | – | O=C(Nc1ccccc1OC(F)(F)F)N[C@@H]1COc2nc([N+](=O)[O-])cn2C1 | –
2 | 81% | 57% | 65% | 27% | 16% | 5.8% | O=[N+]([O-])c1cn2c(n1)OC[C@H](OCc1ccc(-c3ccc(OC(F)(F)F)cc3Cl)cn1)C2 | –
3 | – | – | – | 61% | – | 7.5% | O=[N+]([O-])c1cn2c(n1)OC[C@H](NCc1ccc(OC(F)(F)F)cc1)C2 | –
4 | 77% | 37% | 85% | 66% | 58% | 10% | O=[N+]([O-])c1cn2c(n1)OC[C@H](OCc1ccc(-c3ccc(F)cc3)cn1)C2 | –
5 | 88% | 59% | 92% | – | – | – | O=[N+]([O-])c1cn2c(n1)OC[C@@H](OCc1ccc(-c3ccc(OC(F)F)cc3)cn1)C2 | –
6 | 74% | – | 96% | – | – | – | O=[N+]([O-])c1cn2c(n1)OC[C@@H](OCc1cccc(-c3ccc(F)cc3)n1)C2 | –
7 | 96% | 88% | – | – | – | – | O=[N+]([O-])c1cn2c(n1)OCC(COc1ccc(-c3ccc(OC(F)(F)F)cc3)nc1)C2 (centres undefined) | C0 [7]: 750 ng/mL; F (Mus musculus [8]): 11%; Tmax [9]: 10 h; clearance [10]: 1.2 mL/min/kg; half-life [11]: 20 h; Vd [12]: 1.9 L/kg; Cmax [13]: 870 ng/mL
8 | 86% | 45% | 71% | 56% | 49% | 11% | O=[N+]([O-])c1cn2c(n1)OC[C@H](OCc1ccc(-c3ccc(OC(F)F)cc3)cn1)C2 | –
9 | 78% | 31% | 75% | – | – | – | O=[N+]([O-])c1cn2c(n1)OC[C@@H](OCc1cccc(-c3ccc(OC(F)(F)F)cc3)n1)C2 | –
10 | – | 61% | – | – | 27% | 10% | O=[N+]([O-])c1cn2c(n1)OC[C@H](OCc1ccc(-c3ccc(OC(F)(F)F)cc3)cn1)C2 | Cmax [14]: 5700 ng/mL; AUC(0-t) [15]: 62700 ng·h/mL; Tmax (Mus musculus [16]): 4.7 h; C0 [17]: 650 ng/mL; F (Syrian golden hamster): 100%; half-life [18]: 5.8 h; Vd [19]: 8.2 L/kg; half-life [20]: 9.4 h; clearance [21]: 23 mL/min/kg; AUC(0-t) [22]: 1300 ng·h/mL; AUClast (Mus musculus [23]): 211000 ng·h/mL; half-life [24]: 6.3 h; Cmax (Mus musculus [25]): 16000 ng/mL
11 | 100% | 75% | 73% | – | – | – | O=[N+]([O-])c1cn2c(n1)OC[C@@H](OCc1ccc(-c3ccc(OC(F)(F)F)cc3Cl)cn1)C2 | –
12 | – | – | – | 57% | 59% | 5.2% | O=[N+]([O-])c1cn2c(n1)OC[C@H](OCc1ccc(-c3ccc(F)cc3F)cn1)C2 | Cmax [14]: 1900 ng/mL; AUC(0-t) [15]: 3950 ng·h/mL; C0 [17]: 930 ng/mL; Tmax [26]: 0.75 h; F (Syrian golden hamster): 37%; half-life [18]: 0.83 h; Vd [19]: 4 L/kg; clearance [21]: 63 mL/min/kg; AUC(0-t) [22]: 480 ng·h/mL; half-life [24]: 0.83 h
13 | – | – | – | 0.2% | 8% | – | O=[N+]([O-])c1cn2c(n1)OC[C@H](OCc1ncccc1-c1ccc(OC(F)(F)F)cc1)C2 | –
14 | – | – | – | 35% | 40% | – | O=[N+]([O-])c1cn2c(n1)OC[C@H](Oc1ccc(-c3ccc(OC(F)(F)F)cc3)nc1)C2 | –
15 | 75% | 43% | 78% | – | – | – | O=[N+]([O-])c1cn2c(n1)OC[C@@H](OCc1csc(-c3ccc(OC(F)(F)F)cc3)n1)C2 | –
